Measured values as given in ChEMBL document CHEMBL1156192, “N-((1-benzyl-1H-1,2,3-triazol-4-yl)methyl)arylamide as a new scaffold that provides rapid access to antimicrotubule agents: synthesis and evaluation of antiproliferative activity against select cancer cell lines” (J Med Chem, 2010).
Values after ≈ are worked out from the molar mass of the structure shown. Active and inactive are the calls of the source. The calls are words filed in the database; no cut-off is given here.

What was measured:
MCF7 [1] = experiment: Antiproliferative activity against human MCF7 cells after 72 hrs by crystal violet biomass reduction assay; assay type: functional, cell-based; settings: MCF7, 72 h
Summary of the method: (§1)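 Cells grown in α-MEM with 5% FBS at 37 °C, 5% CO2; 2,500 cells/well allowed 24 h before compound in DMSO, triplicates, ≥5 concentrations, 72 h exposure. Biomass read by crystal violet staining, Triton X-100 elution, OD 595 nm. IC50 from dose-response as 50% reduction in net cell mass versus vehicle, corrected with no-cell background.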

U-937 = experiment: Antiproliferative activity against human U937 cells by sulforhodamine B assay; assay type: functional, cell-based
Summary of the method: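 U-937 cells in RPMI-1640 with 10% FBS and 1% Pen-Strep; 4 x 10^4 cells/well, compound in DMSO, replicates of 5, 72 h at 37 °C, 5% CO2. Fixed with cold TCA overnight at 4 °C. Stained 30 min with 0.057% SRB in 1% acetic acid; bound dye released in 10 mM Tris base, A510 read. Vehicle and cell-free wells set 100%/0% biomass; IC50 from logistic fit.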

[2] = Inhibition of tubulin polymerization at 10 uM
Summary of the method: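 Tubulin added in PIPES pH 6.9 buffer with EGTA, MgCl2, 5% glycerol; compound at 10 µM final from DMSO. After 10 min on ice, GTP added, then polymerization followed by absorbance at 340 nm for 30 min at 37 °C. Paclitaxel and nocodazole at 10 µM final as controls.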

HeLa [3] = experiment: Cell cycle arrest in human HeLa cells assessed as accumulation at G2/M cells at 5 uM after 18 hrs by flow cytometry; assay type: functional
Summary of the method: (§2)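 HeLa in RPMI-1640 with 10% FBS, Pen-Strep; 8 x 10^5 cells in 4 mL dosed at 5 µM (0.05% DMSO final) for 18 h, triplicate. Harvested cells fixed in 70% ice-cold ethanol 1 h at -20 °C, RNase A treated 2 h, propidium iodide 50 µg/mL stained. DNA content by flow cytometry, 20,000 events, single cells gated on PI width vs area.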

MCF7 [4] = experiment: Antiproliferative activity against human MCF7 cells by crystal violet biomass reduction assay; assay type: functional, cell-based; settings: TDE = time-dependent effect; summary of the method: as §1
HeLa [5] = experiment: Cell cycle arrest in human HeLa cells assessed as accumulation at G1 phase at 5 uM after 18 hrs by flow cytometry; assay type: functional; summary of the method: as §2
HeLa [6] = experiment: Cell cycle arrest in human HeLa cells assessed as accumulation at G2 phase at 5 uM after 18 hrs by flow cytometry; assay type: functional; summary of the method: as §2
HeLa [7] = experiment: Cell cycle arrest in human HeLa cells assessed as accumulation at S phase at 5 uM after 18 hrs by flow cytometry; assay type: functional; summary of the method: as §2
HeLa [8] = experiment: Cell cycle arrest in human HeLa cells assessed as accumulation at G2/G1 phase at 5 uM after 18 hrs by flow cytometry; assay type: functional; summary of the method: as §2
HeLa [9] = experiment: Change in cellular morphology of human HeLa cells assessed as DNA condensation at 5 uM after 18 hrs using propidium-iodide staining by confocal microscopy; assay type: functional, cell-based
Summary of the method: (§3)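 HeLa attached 3 h on cover slips, then 18 h with DMSO vehicle or 5 µM compound (0.05% DMSO final). Brief microtubule stabilizing buffer (PIPES pH 6.8), 0.5% glutaraldehyde fixation 10 min, NaBH4 quench, blocking; FITC anti-α-tubulin (1:50) with RNase A 2.5 h, then propidium iodide 50 µg/mL 15 min. Imaged by confocal microscopy.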

HeLa [10] = experiment: Change in cellular morphology of human HeLa cells assessed as microtubule disruption at 5 uM after 18 hrs using FITC-conjugated alpha-tubulin antibody by confocal microscopy; assay type: functional, cell-based; summary of the method: as §3
HeLa [11] = experiment: Cell cycle arrest in human HeLa cells assessed as accumulation at M phase at 5 uM after 18 hrs by flow cytometry; assay type: functional, cell-based; summary of the method: as §2
HeLa [12] = experiment: Change in cellular morphology of human HeLa cells assessed as interference in microtubule formation at 5 uM after 18 hrs by confocal microscopy; assay type: functional, cell-based; summary of the method: as §3
[13] = system: Mycobacterium tuberculosis; experiment: Antimycobacterial activity against Mycobacterium tuberculosis H37Rv; assay type: functional

## COc1cc2c(cc1O)CC[C@@H]1[C@@H]2CC[C@]2(C)[C@@H](O)CC[C@@H]12 [2-METHOXYESTRADIOL]
MCF7 [1]
  IC50: 0.842 µM
U-937
  IC50: 2.91 µM

## O=C(NCc1cn(Cc2cccc(Oc3ccccc3)c2)nn1)c1ccccn1
[2]
  inhibition: Active
HeLa [3]
  Activity: >90%
MCF7 [1]
  IC50: 0.046 µM
MCF7 [4]
  Activity: tde
U-937
  IC50: 0.58 µM
HeLa [5]
  Activity: 0.86%
HeLa [6]
  Activity: 90.72%
HeLa [7]
  Activity: 7.59%
HeLa [8]
  Activity: 2%
HeLa [9]
  Activity: Active
HeLa [10]
  Activity: Active
HeLa [11]
  Activity: Active
HeLa [12]
  Activity: Active

## O=C(OCc1ccccc1)[C@H]1COC(c2ccccc2OCc2ccccc2)=N1
[13]
  MIC: 4.2 µM (≈ 1.63 µg/mL)
MCF7 [1]
  IC50: > 20 µM

## CCCCCCCCCCCCCCCC(=O)N(O)CCCC[C@H](NC(=O)[C@H]1COC(c2ccccc2O)=N1)C(=O)O[C@@H](C)CC(=O)N[C@H]1CCCCN(O)C1=O
[13]
  MIC: 3.9 µM (≈ 3.13 µg/mL)

## COC(=O)Nc1nc2cc(C(=O)c3cccs3)ccc2[nH]1
[2]
  inhibition: Active

## COc1ccc(C2=NC(C(=O)Nc3ccccc3O)CO2)cc1 (configuration not stated)
[13]
  MIC: 13 µM (≈ 4.06 µg/mL)
MCF7 [1]
  IC50: > 20 µM

## CC(=O)O[C@H]1C(=O)[C@@]2(C)[C@H]([C@H](OC(=O)c3ccccc3)[C@]3(O)C[C@H](OC(=O)[C@H](O)[C@@H](NC(=O)c4ccccc4)c4ccccc4)C(C)=C1C3(C)C)[C@]1(OC(C)=O)CO[C@@H]1C[C@@H]2O
[2]
  inhibition: inactive

## O=C(NCc1cn(Cc2cccc(Oc3ccccc3)c2)nn1)c1ccccc1
MCF7 [1]
  IC50: 0.245 µM

## CC(=O)NCc1cn(Cc2cccc(Oc3ccccc3)c2)nn1
HeLa [3]
  Activity: inactive
MCF7 [1]
  IC50: 6.4 µM
U-937
  IC50: 28 µM
HeLa [5]
  Activity: 53.85%
HeLa [6]
  Activity: 17.26%
HeLa [7]
  Activity: 24.94%
HeLa [8]
  Activity: 1.87%

## COc1cc2c(c(OC)c1OC)-c1ccc(OC)c(=O)cc1[C@@H](NC(C)=O)CC2 [COLCHICINE]
MCF7 [1]
  IC50: 0.0134 µM
U-937
  IC50: 0.008 µM
